Our source for the IC50 values is ChEMBL document CHEMBL1949538, “Hybrids of privileged structures benzothiazoles and pyrrolo[2,1-c] [1,4]benzodiazepin-5-one, and diversity-oriented synthesis of benzothiazoles” (Eur J Med Chem, 2012).

Assay type in all cases: functional, cell-based
One experiment relates to HL-60. Put plainly: Cytotoxicity against human HL60 cells after 2 days by MTT assay. Particulars: HL-60, 48 h. The gist of the method: (§1)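 Leukemia lines (HL-60, THP-1, U-937, Jurkat) grown in RPMI-1640, A-549 in DMEM, both with 10% heat-inactivated FCS at 37 °C, 5% CO2. Cells seeded at 2 × 10⁴/well, dosed after 24 h and read 2 days later. MTT (5 mg/mL stock) added for 4 h at 37 °C, formazan dissolved in DMSO, read at 570 nm. Five replicates; IC50 from linear regression.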
For orientation: Tetrazolium dyes change colour on reduction, which living cells bring about.

A further experiment deals with U-937. Put plainly: Cytotoxicity against human U937 cells after 2 days by MTT assay. Particulars: U-937, 48 h. The method in brief: as §1
For another experiment, the system named is Jurkat. Put plainly: Cytotoxicity against human Jurkat cells after 2 days by MTT assay. Particulars: 48 h. The gist of the method: as §1
The subject of another experiment is THP-1. Put plainly: Cytotoxicity against human THP1 cells after 2 days by MTT assay. Particulars: THP-1, 48 h. The gist of the method:
as §1

The next experiment has as its system A549. Put plainly: Cytotoxicity against human A549 cells after 2 days by MTT assay. Particulars: A549, 48 h. The gist of the method:
as §1

For `COc1ccc2nc(-c3ccc4c(c3)N=C[C@@H]3CCCN3C4=O)sc2c1`, the IC50 (in general, the midpoint of a concentration-inhibition curve) was 6.39 µM in the experiment on HL-60, 6.03 µM in the experiment with U-937, 11.3 µM in the experiment with Jurkat and 2.14 µM in the experiment on THP-1.
As to `O=C1c2ccc(-c3nc4ccc(F)cc4s3)cc2N=C[C@@H]2CCCN12`, the IC50 stood at 4.13 µM in the experiment on HL-60, 3.44 µM in the experiment with U-937, 6.58 µM with Jurkat and 0.49 µM in the experiment with THP-1.
Regarding `O=C1c2ccc(-c3nc4ccccc4s3)cc2N=C[C@@H]2CCCN12`, the IC50 was determined as 7.27 µM with HL-60, 5.41 µM in the experiment on U-937, 9.43 µM in the experiment with Jurkat and 3.09 µM in the experiment on THP-1.
In the case of `COc1cc2nc(-c3cccc(N)c3C)sc2c(OC)c1OC`, the IC50 with HL-60 amounted to 5.63 µM; in the experiment on A549, 4.56 µM; with Jurkat, 9.75 µM; in the experiment with THP-1, 3.56 µM.
On the same counts, the results for `COc1ccc2nc(-c3ccc(N=C(NC4CCCCC4)NC4CCCCC4)cc3)sc2c1` are 7.15 µM, 3.23 µM, 2.23 µM and 3.1 µM.
In the same order, the values of `CC1(C)O[C@H]2O[C@H]([C@H](O)CO)[C@H](OCc3ccc(-c4nc5ccc(F)cc5s4)cc3)[C@H]2O1` are 22.3 µM, 5.01 µM, 3.2 µM and 3 µM.
For the molecule `COc1ccc2nc(-c3ccc(C)c(N)c3)sc2c1`, the IC50 with HL-60, in the experiment with U-937, in the experiment on A549, with Jurkat and in the experiment with THP-1 was above 50 µM throughout.
Turning to `Cc1ccc(-c2nc3ccc(F)cc3s2)cc1N`, the IC50 with HL-60, in the experiment on U-937, in the experiment with A549, in the experiment with Jurkat and with THP-1 was above 50 µM in each case.
Regarding `Cc1ccc(-c2nc3ccccc3s2)cc1N`, the IC50 with HL-60, in the experiment on U-937, in the experiment with A549, with Jurkat and in the experiment with THP-1 was above 50 µM in each case.
As for `COc1ccc2nc(-c3ccc(NC(=O)NCc4ccccc4)cc3)sc2c1`, the IC50 in the experiment with HL-60, in the experiment on U-937, in the experiment with A549, with Jurkat and in the experiment with THP-1 was above 50 µM throughout.
As for `COc1ccc2nc(-c3ccc(NC(=O)C4CC4)cc3)sc2c1`, the IC50 in the experiment on HL-60, in the experiment with U-937, in the experiment with A549, in the experiment on Jurkat and with THP-1 was above 50 µM in each case.
On to `CC1(C)O[C@H]2O[C@H]([C@H]3COC(C)(C)O3)[C@H](OCc3ccc(-c4nc5ccc(F)cc5s4)cc3)[C@H]2O1`, for which the IC50 in the experiment with HL-60, in the experiment with U-937, in the experiment with A549, in the experiment on Jurkat and in the experiment with THP-1 was above 50 µM in each case.
Turning to `COc1ccc2nc(-c3ccc(N)cc3)sc2c1`, the IC50 in the experiment on HL-60, in the experiment with U-937, in the experiment on A549, in the experiment with Jurkat and in the experiment with THP-1 was above 50 µM each time.
Turning to `CC[C@@]1(O)C(=O)OCc2c1cc1n(c2=O)Cc2cc3ccccc3nc2-1` [CAMPTOTHECIN], the IC50 is 0.6 µM in the experiment with HL-60; 1.98 µM with U-937; 0.008 µM with A549; 0.026 µM in the experiment with Jurkat; 0.071 µM with THP-1.
Turning to `COc1cc([C@@H]2c3cc4c(cc3[C@@H](O[C@@H]3O[C@@H]5CO[C@@H](C)O[C@H]5[C@H](O)[C@H]3O)[C@H]3COC(=O)[C@H]23)OCO4)cc(OC)c1O` [ETOPOSIDE], the IC50 with U-937 came to 17.9 µM; in the experiment on Jurkat, 5.35 µM.
